Measurements published in ChEMBL document CHEMBL1152689, “Synthesis, tautomerism, and antimicrobial, anti-HCV, anti-SSPE, antioxidant, and antitumor activities of arylazobenzosuberones” (Bioorg Med Chem, 2009).
pIC50: −log10 of the molar value. In brackets after ≈: the same amount, converted by molar mass. Activity calls are given as the source filed them. The rule behind the calls is not given here.

Test system: Penicillium italicum
Assay: Antimicrobial activity against Penicillium italicum at 5 ug/mL by agar diffusion method
Format: functional
Details: read-out: IZ

Compound | zone of inhibition at 5 µg/mL [mm]
O=C1/C(=N/Nc2ccc([N+](=O)[O-])cc2)CCCc2ccccc21 | 0

Test system: Syncephalastrum racemosum
Assay: Antimicrobial activity against Syncephalastrum racemosum at 5 ug/mL by agar diffusion method
Format: functional
Details: read-out: IZ

Compound | zone of inhibition at 5 µg/mL [mm]
O=C1/C(=N/Nc2ccc([N+](=O)[O-])cc2)CCCc2ccccc21 | 16

Test system: Candida albicans
Assay: Antimicrobial activity against Candida albicans at 5 ug/mL by agar diffusion method
Format: functional
Details: read-out: IZ

Compound | zone of inhibition at 5 µg/mL [mm]
O=C1/C(=N/Nc2ccc([N+](=O)[O-])cc2)CCCc2ccccc21 | 12

Test system: Staphylococcus aureus
Assay: Antimicrobial activity against Staphylococcus aureus at 5 ug/mL by agar diffusion method
Format: functional
Details: read-out: IZ

Compound | zone of inhibition at 5 µg/mL [mm]
O=C1/C(=N/Nc2ccc([N+](=O)[O-])cc2)CCCc2ccccc21 | 9

Test system: Pseudomonas aeruginosa
Assay: Antimicrobial activity against Pseudomonas aeruginosa at 5 ug/mL by agar diffusion method
Format: functional
Details: read-out: IZ

Compound | zone of inhibition at 5 µg/mL [mm]
O=C1/C(=N/Nc2ccc([N+](=O)[O-])cc2)CCCc2ccccc21 | 0

Test system: Bacillus subtilis
Assay: Antimicrobial activity against Bacillus subtilis at 5 ug/mL by agar diffusion method
Format: functional
Details: read-out: IZ

Compound | zone of inhibition at 5 µg/mL [mm]
O=C1/C(=N/Nc2ccc([N+](=O)[O-])cc2)CCCc2ccccc21 | 14

Test system: Escherichia coli
Assay: Antimicrobial activity against Escherichia coli at 5 ug/mL by agar diffusion method
Format: functional
Details: read-out: IZ

Compound | zone of inhibition at 5 µg/mL [mm]
O=C1/C(=N/Nc2ccc([N+](=O)[O-])cc2)CCCc2ccccc21 | 8

Test system: Aspergillus fumigatus
Assay: Antimicrobial activity against Aspergillus fumigatus at 2.5 ug/mL by agar diffusion method
Format: functional
Details: read-out: IZ

Compound | zone of inhibition at 2.5 µg/mL [mm]
O=C1/C(=N/Nc2ccc([N+](=O)[O-])cc2)CCCc2ccccc21 | 8

Test system: Penicillium italicum
Assay: Antimicrobial activity against Penicillium italicum at 2.5 ug/mL by agar diffusion method
Format: functional
Details: read-out: IZ

Compound | zone of inhibition at 2.5 µg/mL [mm]
O=C1/C(=N/Nc2ccc([N+](=O)[O-])cc2)CCCc2ccccc21 | 0

Test system: Syncephalastrum racemosum
Assay: Antimicrobial activity against Syncephalastrum racemosum at 2.5 ug/mL by agar diffusion method
Format: functional
Details: read-out: IZ

Compound | zone of inhibition at 2.5 µg/mL [mm]
O=C1/C(=N/Nc2ccc([N+](=O)[O-])cc2)CCCc2ccccc21 | 9

Test system: Candida albicans
Assay: Antimicrobial activity against Candida albicans at 2.5 ug/mL by agar diffusion method
Format: functional
Details: read-out: IZ

Compound | zone of inhibition at 2.5 µg/mL [mm]
O=C1/C(=N/Nc2ccc([N+](=O)[O-])cc2)CCCc2ccccc21 | 6

Test system: Staphylococcus aureus
Assay: Antimicrobial activity against Staphylococcus aureus at 2.5 ug/mL by agar diffusion method
Format: functional
Details: read-out: IZ

Compound | zone of inhibition at 2.5 µg/mL [mm]
O=C1/C(=N/Nc2ccc([N+](=O)[O-])cc2)CCCc2ccccc21 | 3

Test system: Pseudomonas aeruginosa
Assay: Antimicrobial activity against Pseudomonas aeruginosa at 2.5 ug/mL by agar diffusion method
Format: functional
Details: read-out: IZ

Compound | zone of inhibition at 2.5 µg/mL [mm]
O=C1/C(=N/Nc2ccc([N+](=O)[O-])cc2)CCCc2ccccc21 | 0

Test system: Bacillus subtilis
Assay: Antimicrobial activity against Bacillus subtilis at 2.5 ug/mL by agar diffusion method
Format: functional
Details: read-out: IZ

Compound | zone of inhibition at 2.5 µg/mL [mm]
O=C1/C(=N/Nc2ccc([N+](=O)[O-])cc2)CCCc2ccccc21 | 8

Test system: Escherichia coli
Assay: Antimicrobial activity against Escherichia coli at 2.5 ug/mL by agar diffusion method
Format: functional
Details: read-out: IZ

Compound | zone of inhibition at 2.5 µg/mL [mm]
O=C1/C(=N/Nc2ccc([N+](=O)[O-])cc2)CCCc2ccccc21 | 0

Test system: Aspergillus fumigatus
Assay: Antimicrobial activity against Aspergillus fumigatus at 1.25 ug/mL by agar diffusion method
Format: functional
Details: read-out: IZ

Compound | zone of inhibition at 1.25 µg/mL [mm]
O=C1/C(=N/Nc2ccc([N+](=O)[O-])cc2)CCCc2ccccc21 | 5

Test system: Penicillium italicum
Assay: Antimicrobial activity against Penicillium italicum at 1.25 ug/mL by agar diffusion method
Format: functional
Details: read-out: IZ

Compound | zone of inhibition at 1.25 µg/mL [mm]
O=C1/C(=N/Nc2ccc([N+](=O)[O-])cc2)CCCc2ccccc21 | 0

Test system: Syncephalastrum racemosum
Assay: Antimicrobial activity against Syncephalastrum racemosum at 1.25 ug/mL by agar diffusion method
Format: functional
Details: read-out: IZ

Compound | zone of inhibition at 1.25 µg/mL [mm]
O=C1/C(=N/Nc2ccc([N+](=O)[O-])cc2)CCCc2ccccc21 | 4

Test system: Candida albicans
Assay: Antimicrobial activity against Candida albicans at 1.25 ug/mL by agar diffusion method
Format: functional
Details: read-out: IZ

Compound | zone of inhibition at 1.25 µg/mL [mm]
O=C1/C(=N/Nc2ccc([N+](=O)[O-])cc2)CCCc2ccccc21 | 0

Test system: Staphylococcus aureus
Assay: Antimicrobial activity against Staphylococcus aureus at 1.25 ug/mL by agar diffusion method
Format: functional
Details: read-out: IZ

Compound | zone of inhibition at 1.25 µg/mL [mm]
O=C1/C(=N/Nc2ccc([N+](=O)[O-])cc2)CCCc2ccccc21 | 0

Test system: Pseudomonas aeruginosa
Assay: Antimicrobial activity against Pseudomonas aeruginosa at 1.25 ug/mL by agar diffusion method
Format: functional
Details: read-out: IZ

Compound | zone of inhibition at 1.25 µg/mL [mm]
O=C1/C(=N/Nc2ccc([N+](=O)[O-])cc2)CCCc2ccccc21 | 0

Test system: Bacillus subtilis
Assay: Antimicrobial activity against Bacillus subtilis at 1.25 ug/mL by agar diffusion method
Format: functional
Details: read-out: IZ

Compound | zone of inhibition at 1.25 µg/mL [mm]
O=C1/C(=N/Nc2ccc([N+](=O)[O-])cc2)CCCc2ccccc21 | 3

Test system: Escherichia coli
Assay: Antimicrobial activity against Escherichia coli at 1.25 ug/mL by agar diffusion method
Format: functional
Details: read-out: IZ

Compound | zone of inhibition at 1.25 µg/mL [mm]
O=C1/C(=N/Nc2ccc([N+](=O)[O-])cc2)CCCc2ccccc21 | 0

Test system: Hepatitis C virus
Assay: Antiviral activity against HCV by cell based replicon assay
Format: functional, Hepacivirus hominis
Details: not given
Procedure, shortened: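 HCV replicon cells plated at 1×10^4 per well. Next day incubated at 37 °C with serially diluted compound in DMEM with 2% FBS and 0.5% DMSO. HCV RNA copy number measured by quantitative RT-PCR on total cellular RNA. Each point is the average of five replicates. Cytotoxicity measured by MTS in parallel.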

Compound | MIC [µg/mL]
O=C1/C(=N/Nc2ccc([N+](=O)[O-])cc2)CCCc2ccccc21 | 1.03 (≈ 3.34 µM)

Test system: Measles morbillivirus
Assay: Antiviral activity against Measles virus infected in intracranially dosed hamster assessed as inhibition of subacute sclerosing panencephalitis
Format: functional
Details: not given
Procedure, shortened: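 Hamsters under ether anesthesia injected intracranially, into the subarachnoid space at 2 mm depth, at 5, 10 and 20 mg/kg/day for 10 days. Four animals per group sacrificed on days 1–20. Brains homogenized in PBS and centrifuged, supernatant deproteinized with ethanol, then MIC in brain tissue determined by HPLC and bioassay.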

Compound | MIC [µg/mL]
O=C1/C(=N/Nc2ccc([N+](=O)[O-])cc2)CCCc2ccccc21 | 6.08 (≈ 19.7 µM)

Test system: Radical scavenging activity
Assay: Antioxidant activity assessed as DPPH free radical scavenging activity by measuring reduction in DPPH absorbance by ELISA relative to untreated control
Format: functional
Design: concentration or dose not given beside the values
Details: not given
Procedure, shortened: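 Test compounds dissolved in DMSO, ascorbic acid standard in water, both serially diluted. 10 µl sample added to 90 µl of 100 µM DPPH in methanol and kept in the dark at 37 °C for 30 min. Absorbance read at 515 nm. Blank is DMSO plus DPPH. % reduction = (A_B − A_A)/A_B × 100. Run in triplicate.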

Compound | Activity [%]
O=C1/C(=N/Nc2ccc([N+](=O)[O-])cc2)CCCc2ccccc21 | 82

Test system: not listed separately
Assay: Antioxidant activity assessed as inhibition of peroxynitrite-mediated 3-nitrotyrosine formation by HPLC
Format: functional
Details: not given
Procedure, shortened: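 Tyrosine and peroxynitrite, each 100 µM, reacted with compound at 0–300 µM in 100 mM phosphate buffer pH 7.4 at 37 °C for 15 min. Peroxynitrite made from acidified H2O2 plus KNO2, quenched with NaOH, and kept on ice no longer than 30 min before use.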

Compound | pIC50
O=C1/C(=N/Nc2ccc([N+](=O)[O-])cc2)CCCc2ccccc21 | 5.29

Test system: MC-38
Assay: Antitumor activity against mouse Colon 38 cells implanted in iv dosed C57BL/6 mouse administered as single dose
Format: functional, organism-based
Details: not given
Procedure, shortened: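 Female C57BL/6 mice, 6 weeks old, given about 30 mg Colon 38 tumor tissue s.c. in the flank. Randomized into groups of n = 5 when tumors reached about 300 mm3 (day 1). Compound in 5% glucose given as a single iv tail-vein dose on day 1; controls received 5% glucose. Tumor volume = (length × width²)/2 and body weight tracked.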

Compound | Activity
O=C1/C(=N/Nc2ccc([N+](=O)[O-])cc2)CCCc2ccccc21 | Active

Biological target: DNA topoisomerase 2-alpha (Mus musculus) (UniProt Q01320)
Assay: Inhibition of topoisomerase 2 from mouse P388 cells assessed as relaxation of pBR322 DNA by agarose gel electrophoresis relative to etoposide
Format: cell-based
Details: not given
Procedure, shortened: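 Topoisomerase II purified from P388 cells. One unit relaxes 0.125 µg supercoiled pBR322 DNA, incubated with or without inhibitor at 30 °C for 1 h in 50 mM Tris-HCl pH 8.0, 100 mM KCl, 10 mM MgCl2, 0.5 mM DTT, 1 mM ATP and 30 µg/ml BSA. Products run on 0.7% agarose in TBE, stained with ethidium bromide and imaged under UV.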

Chain of DNA topoisomerase 2-alpha (Mus musculus) (Q01320 whole entry): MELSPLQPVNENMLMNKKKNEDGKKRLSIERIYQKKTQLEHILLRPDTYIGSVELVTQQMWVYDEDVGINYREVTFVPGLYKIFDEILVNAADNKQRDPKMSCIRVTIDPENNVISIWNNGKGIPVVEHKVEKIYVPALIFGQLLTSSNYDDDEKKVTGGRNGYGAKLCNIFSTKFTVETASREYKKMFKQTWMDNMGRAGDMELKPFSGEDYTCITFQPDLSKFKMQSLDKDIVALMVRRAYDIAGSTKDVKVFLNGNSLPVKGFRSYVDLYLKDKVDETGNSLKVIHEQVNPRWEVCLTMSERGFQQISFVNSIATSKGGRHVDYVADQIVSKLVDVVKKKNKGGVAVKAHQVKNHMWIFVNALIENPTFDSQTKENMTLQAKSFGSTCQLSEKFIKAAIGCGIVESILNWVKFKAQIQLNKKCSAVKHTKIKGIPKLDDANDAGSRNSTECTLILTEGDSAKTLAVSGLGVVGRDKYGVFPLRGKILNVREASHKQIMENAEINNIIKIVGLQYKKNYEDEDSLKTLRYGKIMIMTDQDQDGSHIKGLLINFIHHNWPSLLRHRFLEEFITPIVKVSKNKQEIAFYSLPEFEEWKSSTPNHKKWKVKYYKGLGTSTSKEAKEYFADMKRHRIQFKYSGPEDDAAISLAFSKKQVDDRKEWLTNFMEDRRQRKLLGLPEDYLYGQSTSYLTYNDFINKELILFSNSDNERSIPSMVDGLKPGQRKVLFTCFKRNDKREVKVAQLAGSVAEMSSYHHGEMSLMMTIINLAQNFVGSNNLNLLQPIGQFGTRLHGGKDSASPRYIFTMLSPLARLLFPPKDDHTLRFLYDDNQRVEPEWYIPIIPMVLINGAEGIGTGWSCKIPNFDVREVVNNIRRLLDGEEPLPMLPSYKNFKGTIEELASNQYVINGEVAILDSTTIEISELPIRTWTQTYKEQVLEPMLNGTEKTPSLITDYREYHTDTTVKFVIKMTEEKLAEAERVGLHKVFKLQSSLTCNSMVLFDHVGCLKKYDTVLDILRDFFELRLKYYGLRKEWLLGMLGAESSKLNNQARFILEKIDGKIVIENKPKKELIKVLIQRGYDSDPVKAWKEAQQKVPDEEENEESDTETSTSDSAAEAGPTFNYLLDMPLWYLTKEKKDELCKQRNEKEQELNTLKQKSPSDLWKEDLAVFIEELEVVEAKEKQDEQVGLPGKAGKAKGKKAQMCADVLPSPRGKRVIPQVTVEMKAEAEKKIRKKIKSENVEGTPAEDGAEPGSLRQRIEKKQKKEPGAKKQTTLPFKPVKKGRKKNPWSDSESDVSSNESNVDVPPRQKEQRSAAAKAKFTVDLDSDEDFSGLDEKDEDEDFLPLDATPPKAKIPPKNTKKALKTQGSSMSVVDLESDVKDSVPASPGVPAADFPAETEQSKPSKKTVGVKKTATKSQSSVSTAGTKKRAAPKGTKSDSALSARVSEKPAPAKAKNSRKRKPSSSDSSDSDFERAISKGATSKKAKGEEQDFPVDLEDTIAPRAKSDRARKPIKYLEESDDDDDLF

Compound | Ratio
O=C1/C(=N/Nc2ccc([N+](=O)[O-])cc2)CCCc2ccccc21 | 4.6

Biological target: T1, DNA topoisomerase 1 (Homo sapiens) (UniProt P11387)
T1 sequence (whole entry): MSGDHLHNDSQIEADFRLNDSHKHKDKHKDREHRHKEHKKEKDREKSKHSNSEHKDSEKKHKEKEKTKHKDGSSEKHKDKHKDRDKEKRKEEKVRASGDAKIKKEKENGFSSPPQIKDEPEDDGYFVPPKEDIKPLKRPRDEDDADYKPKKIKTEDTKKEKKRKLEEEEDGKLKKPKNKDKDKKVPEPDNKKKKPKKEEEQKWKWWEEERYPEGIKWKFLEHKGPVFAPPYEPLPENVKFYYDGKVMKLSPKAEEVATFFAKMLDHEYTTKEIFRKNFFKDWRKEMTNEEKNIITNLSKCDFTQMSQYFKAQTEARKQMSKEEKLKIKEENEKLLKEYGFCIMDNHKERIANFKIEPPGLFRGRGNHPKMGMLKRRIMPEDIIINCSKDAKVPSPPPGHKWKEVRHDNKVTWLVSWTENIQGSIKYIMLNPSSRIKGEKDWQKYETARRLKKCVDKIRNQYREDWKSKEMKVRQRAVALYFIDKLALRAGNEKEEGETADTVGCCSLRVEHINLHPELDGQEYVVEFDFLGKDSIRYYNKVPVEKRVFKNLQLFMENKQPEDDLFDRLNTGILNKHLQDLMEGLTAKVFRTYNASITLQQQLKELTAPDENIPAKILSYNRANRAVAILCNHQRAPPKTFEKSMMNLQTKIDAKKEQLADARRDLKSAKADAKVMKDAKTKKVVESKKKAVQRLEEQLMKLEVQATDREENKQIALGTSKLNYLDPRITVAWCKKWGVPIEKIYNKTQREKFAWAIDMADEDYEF
Assay: Inhibition of topoisomerase 1 relative to etoposide
Details: not given

Compound | Ratio
O=C1/C(=N/Nc2ccc([N+](=O)[O-])cc2)CCCc2ccccc21 | 4.4

Test system: Aspergillus fumigatus
Assay: Antimicrobial activity against Aspergillus fumigatus at 5 ug/mL by agar diffusion method
Format: functional
Details: read-out: IZ

Compound | zone of inhibition at 5 µg/mL [mm]
O=C1/C(=N/Nc2ccc([N+](=O)[O-])cc2)CCCc2ccccc21 | 18
